Laboratory results from ChEMBL document CHEMBL4316599, “Synthesis, in vitro and in vivo biological evaluation of substituted 3-(5-imidazo[2,1-b]thiazolylmethylene)-2-indolinones as new potent anticancer agents” (Eur J Med Chem, 2019).
Activity calls are given as the source filed them. The rule behind the calls is not given here.

Columns and labels:
[1] = system: CNS carcinoma cell; assay: Cytotoxicity against human CNS cancer cells after 48 hrs by SRB assay; assay type: functional
Method in brief: (§1)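 NCI-60 screen: single-dose pass at 10^-5 M, then a five-concentration assay from 10^-9 to 10^-4 M (highest 100 μM). Exposure was 48 h under standard NCI protocols. GI50, TGI and LC50 were derived per cell line and averaged by subpanel. Repeated tests are the mean of two experiments.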

[2] = system: Leukemia cell; assay: Cytotoxicity against human leukemia cells after 48 hrs by SRB assay; assay type: functional; method in brief: as §1
[3] = system: NSCLC; assay: Cytotoxicity against human NSCLC cells after 48 hrs by SRB assay; assay type: functional; method in brief: as §1
[4] = Cytotoxicity against human COLON cells after 48 hrs by SRB assay; assay type: functional; method in brief: as §1
[5] = system: Renal cancer cell line; assay: Cytotoxicity against human renal cancer cells after 48 hrs by SRB assay; assay type: functional; method in brief: as §1
[6] = target: Tubulin (Bos taurus, UniProt Q6B856+Q862L2+Q862F3); assay: Inhibition of bovine brain tubulin polymerization after 20 mins by spectrophotometric analysis
Method in brief: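 Bovine brain tubulin (10 μM) in glutamate buffer preincubated with varying compound levels at 30 °C, then chilled to 0 °C. GTP added to 0.4 mM final, then warmed to 30 °C. Assembly followed by turbidity at 350 nm. IC50 is the concentration halving the extent of assembly after 20 min.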

[7] = target: Tubulin (Bos taurus) (UniProt Q6B856+Q862L2+Q862F3); assay: Inhibition of [3H]colchicine binding to bovine brain tubulin at 50 uM after 20 mins relative to control
Method in brief: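 Reaction mixtures held 1 μM tubulin, 5 μM [³H]colchicine and test compound at 5 or 50 μM. Read-out was percent inhibition of colchicine binding.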

[8] = system: HT-29; assay: Cell cycle arrest in human HT-29 cells assessed as accumulation of cells at G2/M phase after 24 hrs by propidium iodide staining-based flow cytometric analysis; assay type: functional
Method in brief: (§2)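 Cells exposed to a range of concentrations for 24 h (HeLa at 5×10^5 cells), then fixed in ice-cold 70% ethanol. Lysis buffer with RNase A and 0.1% Triton X-100 was applied before PI staining. DNA content was read by flow cytometry and G1/S/G2/M fractions taken from DNA histograms. Mean ± SEM of two independent experiments.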

[9] = system: HeLa; assay: Cell cycle arrest in human HeLa cells assessed as accumulation of cells at G2/M phase at 50 nM after 24 hrs by propidium iodide staining-based flow cytometric analysis relative to control; assay type: functional; method in brief: as §2
[10] = system: HT-29; assay: Cell cycle arrest in human HT-29 cells assessed as accumulation of cells at G2/M phase at 50 nM after 24 hrs by propidium iodide staining-based flow cytometric analysis relative to control; assay type: functional; method in brief: as §2
[11] = system: A549; assay: Cell cycle arrest in human A549 cells assessed as accumulation of cells at G2/M phase at 50 nM after 24 hrs by propidium iodide staining-based flow cytometric analysis relative to control; assay type: functional; method in brief: as §2
[12] = system: A549; assay: Cell cycle arrest in human A549 cells assessed as reduction in accumulation of cells at G1 phase up to 600 nM after 24 hrs by propidium iodide staining-based flow cytometric analysis; assay type: functional; method in brief: as §2
[13] = system: K562; assay: Cytotoxicity against human K562 cells after 48 hrs by SRB assay; assay type: functional, cell-based
[14] = system: K562; assay: Cell cycle arrest in human K562 cells assessed as mitotic index at 10 times IC50 by Giemsa staining-based assay (reference value: 3%); assay type: functional
[15] = system: HeLa; assay: Cell cycle arrest in human HeLa cells assessed as increase in cyclin B1 expression at 50 nM after 24 hrs by Western blot analysis; assay type: functional, cell-based
Method in brief: (§3)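 HeLa cells treated 24 h, washed in ice-cold PBS and lysed on ice 30 min. Lysates were spun at 15000 x g, 4 °C. 10 µg protein run on SDS-PAGE and blotted to PVDF. Blots were blocked in 5% BSA overnight at 4 °C and probed 2 h at room temperature. Detection by HRP-secondary and ECL, with bands normalized to β-actin as fold of untreated. Three independent experiments, one-way ANOVA/Dunnett.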

[16] = system: HeLa; assay: Cell cycle arrest in human HeLa cells assessed as decrease in p-cdc25c expression at 50 to 250 nM after 24 hrs by Western blot analysis; assay type: functional, cell-based; method in brief: as §3
[17] = system: HeLa; assay: Cell cycle arrest in human HeLa cells assessed as decrease in cdc2 phosphorylation at 50 to 250 nM after 24 hrs by Western blot analysis; assay type: functional, cell-based; method in brief: as §3
[18] = system: HeLa; assay: Induction of mitochondrial membrane depolarization in human HeLa cells at 250 to 500 nM after 6 to 48 hrs by JC-1 staining-based assay; assay type: functional, cell-based; conditions: TDE = time-dependent effect
Method in brief: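 HeLa cells treated at 250-500 nM for 6, 12, 24 or 48 h, then stained with JC-1. Percentage of cells with low mitochondrial membrane potential measured by flow cytometry. Mean ± SEM of three independent experiments.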

[19] = system: HeLa; assay: Induction of apoptosis in human HeLa cells assessed as increase in caspase-3 activity at 50 to 250 nM after 24 hrs by Western blot analysis; assay type: functional, cell-based; method in brief: as §3
[20] = system: HeLa; assay: Induction of apoptosis in human HeLa cells assessed as increase in cleaved PARP levels at 50 nM after 24 hrs by Western blot analysis; assay type: functional, cell-based; method in brief: as §3
[21] = system: HeLa; assay: Induction of apoptosis in human HeLa cells assessed as decrease in Bcl-2 levels at 50 to 250 nM after 24 hrs by Western blot analysis; assay type: functional, cell-based; method in brief: as §3
[22] = system: B16-BL6; assay: Growth inhibition of mouse B16-BL6 cells after 72 hrs by MTT assay; assay type: functional; conditions: B16-BL6, 72 h
Method in brief: (§4)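 Murine BL6-B16 melanoma and EO771 breast tumor cells were exposed to compound for 72 h. GI50 is reported ± error.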

[23] = system: E0771; assay: Growth inhibition of mouse E0771 cells after 72 hrs by MTT assay; assay type: functional; conditions: E0771, 72 h; method in brief: as §4
[24] = Toxicity in C57BL/6 mouse implanted with mouse B16-BL6 cells assessed as effect on body weight at 7.5 to 15 mg/kg, ip dosed every day for 18 days; assay type: organism-based; conditions: in vivo, 432 h, in the assay text read “every other day” for “every day”
Method in brief: (§5)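 C57BL/6 mice, six weeks old, received 2.5×10^5 BL6-B16 or E0771 cells s.c. in the dorsolateral flank in PBS. Dosing began once tumours reached about 100 mm³: 7.5 or 15 mg/kg i.p. every other day in 50 μL DMSO. Vehicle and CA-4P 30 mg/kg served as controls. Body weight was monitored, with 5 animals per group.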

[25] = Toxicity in C57BL/6 mouse implanted with mouse E0771 cells assessed as effect on body weight at 7.5 to 15 mg/kg, ip dosed every day for 20 days; assay type: organism-based; conditions: in vivo, 480 h, in the assay text read “every other day” for “every day”; method in brief: as §5
[26] = system: K562; assay: Cytotoxicity against human K562 cells after 16 hrs by SRB assay; conditions: K562, 16 h
[27] = read-out: LC50 (the source's name)

## O=C1Nc2c(ccc3ccccc23)C1=Cc1c(-c2ccncc2)nc2sccn12
[1]
  GI50: 0.04 µM
  TGI: 79.8 µM
[1]; [27]
  CC50: 94.3 µM
[2]
  GI50: 0.03 µM
  TGI: 79.5 µM
[3]
  GI50: 11.1 µM
  LC50: 97.9 µM
  TGI: 79.9 µM
[4]
  GI50: 0.03 µM
  TGI: 39.9 µM
[4]; [27]
  CC50: 77 µM
[5]
  GI50: 11.8 µM
  TGI: 70.1 µM
[6]
  IC50: 14 µM
[7]
  inhibition: 51%
[8]
  Activity: Dose-dependent effect
[9]
  Activity: >80%
[10]
  Activity: >80%
[11]
  Activity: >80%
[12]
  Activity: Active
[13]
  Activity: Dose-dependent effect
[14]
  Activity: 58%
[15]
  Activity: Active
[16]
  Activity: Active
[17]
  Activity: Active
[18]
  Activity: Tde
[19]
  Activity: Active
[20]
  Activity: Active
[21]
  Activity: Active
[22]
  GI50: 0.305 µM
[23]
  GI50: 0.015 µM
[24]
  Activity: Non-Toxic
[25]
  Activity: Non-Toxic
[26]
  IC50: 0.03 µM
